Measured values pooled from the literature.
Compare with care: the assays were run in different laboratories.
Target: Casein kinase I isoform gamma-1 (CSNK1G1, Homo sapiens, UniProt Q9HCP0)

The remaining binding of `CN1CCN(C(=O)c2ccc(NC(=O)Nc3ccc(N(C)c4ccnc(Nc5ccc(CS(C)(=O)=O)cc5)n4)cc3)cc2)CC1` is reported as 100% (binding; 1 µM).
The remaining binding of `CCCCC(=O)Nc1ccc(-c2ccc3ncn(CCC)c(=O)c3c2)cn1` is reported as 100% (binding, competition with immobilised ligand; 0.5 µM).
The remaining signal of `C1=C/COCc2cc(ccc2OCCN2CCCC2)Nc2nccc(n2)-c2cccc(c2)COC/1` is reported as 72% (cell-free assay; 0.1 µM).
For `CC(C)S(=O)(=O)c1ccc2nccc(Nc3ccc4sc(C5CCCC5)nc4c3)c2c1`, the activity vs control was 96% (enzyme activity, inhibitor; 1 µM).
With `C#Cc1cc(-c2cc(Nc3nc(N[C@@H](C)c4ccc(F)cn4)ncc3Cl)n[nH]2)ccc1C=O` the inhibition was 4.78% (enzyme activity, inhibitor; 0.2 µM).
With `C=CC(=O)N1CCC[C@@H](n2nc(-c3ccc(Oc4ccccc4)cc3)c3c(N)ncnc32)C1` the inhibition was 7% (enzyme activity, inhibitor; 1 µM).
For `C[C@H]1CC[C@H](n2c3cnccc3c3cnc(Nc4ccc5c(n4)CCN(C(=O)CO)C5)nc32)CC1`, the remaining signal was 100% (cell-free assay; 1 µM).
`CO[C@@H]1[C@H](N(C)C(=O)c2ccccc2)C[C@H]2O[C@]1(C)n1c3ccccc3c3c4c(c5c6ccccc6n2c5c31)C(=O)NC4` has an inhibition of 0% (enzyme activity, inhibitor; 1 µM).
The inhibition of `Cc1cc(O)c(-c2ccc([C@@H](C)CN(C)C)cc2)c2c1[nH]c(=O)c1sccc12` is reported as -2.19% (enzyme activity, inhibitor; 0.1 µM).
